ChEMBL document CHEMBL1146828, “Synthesis and biological characterisation of [3H]BBL454, a new CCK2 selective radiolabelled agonist displaying original pharmacological properties” (Bioorg Med Chem Lett, 2004)
pEC50, pKi: −log10 of the molar value. Non-standard residues stand in square brackets, D forms with d. Residues, ends and D or L forms follow the SMILES beside them. *: point of attachment. NMeNle = CCCC[C@H](NC)C(=O)O; X1 = CCCCCNC(=O)CC(=O)*; Boc = CC(C)(C)OC(=O)*

Legend:
[1] = biological target: Gastrin/cholecystokinin type B receptor (Rattus norvegicus) (UniProt P30553); experiment: Ability to displace 1 nM [3H]pCCK-8 from rat Cholecystokinin type B receptor stably expressing in CHO cells
[2] = biological target: Cholecystokinin receptor type A (Cavia porcellus); experiment: Ability to displace 1 nM [3H]pCCK-8 from Cholecystokinin type A receptor in guinea pig pancreatic membranes
[3] = test system: CHO; experiment: Agonistic activity on inositol phosphate production by intact transfected CHO cells; type: functional, cell-based; conditions: Cricetulus griseus
Procedure, shortened: (§1)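 Functional agonism on intact CHO cells transfected with CCK2 receptors. Two read-outs were measured, inositol phosphate production and arachidonic acid liberation, each expressed as EC50.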

[4] = test system: CHO; experiment: Compound was evaluated for binding of [3H]BBL454 to two sites in CHO cells with low affinity; type: functional, Cricetulus griseus
[5] = test system: CHO; experiment: Compound was evaluated for maximum binding of [3H]BBL454 to two sites in CHO cells with high affinity; type: functional, Cricetulus griseus
[6] = test system: CHO; experiment: Agonistic activity on arachidonic acid liberation by intact transfected CHO cells; type: functional, cell-based; conditions: Cricetulus griseus
Procedure, shortened: as §1

[7] = test system: CHO; experiment: Compound was evaluated for binding of [3H]BBL454 to two sites in CHO cells with high affinity; type: functional, Cricetulus griseus

Gastrin/cholecystokinin type B receptor (Rattus norvegicus), sequence (P30553 whole entry, looked up): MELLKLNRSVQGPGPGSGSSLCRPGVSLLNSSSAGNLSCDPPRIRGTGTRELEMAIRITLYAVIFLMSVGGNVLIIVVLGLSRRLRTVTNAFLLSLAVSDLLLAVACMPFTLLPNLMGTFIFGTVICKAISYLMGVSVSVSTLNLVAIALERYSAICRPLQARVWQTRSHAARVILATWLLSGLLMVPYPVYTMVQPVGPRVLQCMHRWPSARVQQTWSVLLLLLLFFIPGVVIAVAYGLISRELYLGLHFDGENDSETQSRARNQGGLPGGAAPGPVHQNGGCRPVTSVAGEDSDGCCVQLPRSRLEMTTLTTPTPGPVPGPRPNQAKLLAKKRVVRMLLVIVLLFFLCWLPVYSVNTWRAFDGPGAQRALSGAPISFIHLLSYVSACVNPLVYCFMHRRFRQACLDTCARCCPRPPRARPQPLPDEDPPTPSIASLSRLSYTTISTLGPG

pKi [1] | pKi [2] | SMILES | pEC50 [3] | KD2 [4] | Bmax1 [5] | pEC50 [6] | KD1 [7]
8.59 | < 5.30 | CCCC[C@@H](C(=O)N[C@@H](CC(=O)O)C(=O)N[C@@H](Cc1ccccc1)C(N)=O)N(C)C(=O)[C@H](Cc1c[nH]c2ccccc12)NC(=O)OC(C)(C)C (Boc-W[NMeNle]DF-NH2) |  |  |  |  | 
8.58 | 5.44 | CCCCCNC(=O)CC(=O)N[C@@H](Cc1c[nH]c2ccccc12)C(=O)N(C)[C@@H](CCCC)C(=O)N[C@@H](CC(=O)O)C(=O)N[C@@H](Cc1ccccc1)C(N)=O (X1-W[NMeNle]DF-NH2) | 8.70 | 194 nM | 120 fmol/mg | 8.16 | 0.71 nM
